Six molecules from ChEMBL document CHEMBL1124824, “Synthesis and biological activity of atrial natriuretic factor analogues: effect of modifications to the disulfide bridge” (J Med Chem, 1990) can be followed below.

Starred links: 1 amine or outer side, 2 acyl side, 3 side chain; linkers in the order of their positions; H or OH if unused. Positions of bridges follow the written chain, without caps; N, C: chain ends. Non-standard residues stand in square brackets, D forms with d. Residues, ends and D or L forms follow the SMILES beside them. Pen = CC(C)(S)[C@H](N)C(=O)O; hCys = N[C@@H](CCS)C(=O)O; X2 = O=C(CCC[*:2])[*:1]; X1 = O=C(CC[*:2])[*:1]

The species named for assay [1] is Rattus norvegicus. In words: Compound was tested for the Cl- excretion for treated over control animals. In kind it is functional. In a few lines: (§1)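 Male Sprague-Dawley rats (300-325 g) under halothane/lidocaine had femoral artery, femoral vein and bladder cannulated. After at least 1 h of recovery in restraint, they received Ringer's (1.2 mL/h), with 10-min urine collections over a 30-min control period. Infusion of 0.5 μg/kg per min for 30 min and a 30-min Ringer's recovery followed. Na+, K+ and Cl- were measured with an electrolyte analyzer, reported as treated minus control μmol/sample. Volume ratio is treated/control over three consecutive 10-min samples, six animals.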

For assay [2], the species on record is Rattus norvegicus. Kind of assay: Compound was tested for antihypertensive activity in 5/6 nephrectomized rats. The assay is classed as functional. In a few lines: (§2)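 Rats were anesthetized with halothane after skin infiltration with 2% lidocaine, and the femoral artery and vein were cannulated. After recovery, arterial pressure was recorded. A saline control period was followed by i.v. infusion in 30-min steps at 0.1, 0.2, 0.5 and 1.0 μg/kg per min (70 μL/kg per min). Hydralazine (100 μg/kg per min) was given for standardization. ED50 is in nmol/kg per min, from six animals.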

Assay [3] has as its system Rattus norvegicus. Kind of assay: Compound was tested for diuretic activity and the ratio of urine volume for treated over control animals was reported after infused at a dose of 0.5 ug/kg. In kind it is functional. In short, it runs like this: as §1
Assay [4] is filed under the species Rattus norvegicus. Kind of assay: Compound was tested for antihypertensive activity in DOCA nephrectomized rats. In kind it is functional. In a few lines: as §2
Assay [5] is filed under the species Rattus norvegicus. In words: Compound was tested for the Na+ excretion for treated over control animals. In kind it is functional. In a few lines:
as §1

For assay [6], the species on record is Rattus norvegicus. In words: Compound was tested for the K+ excretion for treated over control animals. The assay is classed as functional. In a few lines: as §1
The species named for a further assay is Oryctolagus cuniculus. In words: Compound was tested for the inhibition of the stimulated contractions of the superfused rabbit thoracic aortic rings. The assay is classed as functional, Aorta. In a few lines: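 Rabbit thoracic aorta rings (4 mm) were held isometrically at 10-g resting tension, superfused and precontracted with phenylephrine. Test peptide was added to the superfusate above the tissue in successively higher doses after each recovery. Doses were based on peptide content. EC50 came from the dose-response curve, mean of three determinations ± SEM.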

Assay [7] deals with T1, Atrial natriuretic peptide receptor 2 (Bos taurus, UniProt P46197).
T1 sequence (P46197 whole entry): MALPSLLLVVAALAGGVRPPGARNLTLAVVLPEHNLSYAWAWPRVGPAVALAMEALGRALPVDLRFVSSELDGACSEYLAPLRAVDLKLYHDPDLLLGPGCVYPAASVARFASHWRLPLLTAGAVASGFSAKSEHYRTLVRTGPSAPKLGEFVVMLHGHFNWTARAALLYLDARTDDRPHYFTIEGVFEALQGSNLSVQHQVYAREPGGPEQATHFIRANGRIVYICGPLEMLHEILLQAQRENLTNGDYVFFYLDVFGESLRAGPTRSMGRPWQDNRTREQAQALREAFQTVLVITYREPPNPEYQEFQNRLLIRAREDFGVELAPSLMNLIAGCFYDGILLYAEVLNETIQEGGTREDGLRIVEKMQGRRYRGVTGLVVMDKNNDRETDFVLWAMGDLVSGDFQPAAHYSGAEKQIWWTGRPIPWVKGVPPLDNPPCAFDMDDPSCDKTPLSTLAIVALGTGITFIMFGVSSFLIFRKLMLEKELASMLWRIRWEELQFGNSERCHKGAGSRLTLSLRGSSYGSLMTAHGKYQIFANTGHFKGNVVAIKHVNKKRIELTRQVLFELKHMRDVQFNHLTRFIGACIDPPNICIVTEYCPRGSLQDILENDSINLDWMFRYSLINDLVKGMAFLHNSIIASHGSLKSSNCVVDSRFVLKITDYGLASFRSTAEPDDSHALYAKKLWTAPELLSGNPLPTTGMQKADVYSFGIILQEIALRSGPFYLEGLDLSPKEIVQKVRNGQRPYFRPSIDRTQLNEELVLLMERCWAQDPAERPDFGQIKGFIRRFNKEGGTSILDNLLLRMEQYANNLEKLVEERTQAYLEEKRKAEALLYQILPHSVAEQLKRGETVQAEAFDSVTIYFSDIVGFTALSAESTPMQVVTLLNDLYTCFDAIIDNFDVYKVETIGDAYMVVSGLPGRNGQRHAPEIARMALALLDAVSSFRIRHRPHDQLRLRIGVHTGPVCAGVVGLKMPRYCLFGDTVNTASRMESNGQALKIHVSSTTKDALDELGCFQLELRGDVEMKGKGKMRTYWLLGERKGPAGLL
In words: Binding affinity was determined based on the displacement of [125]r-ANF (99-126) from binding sites on bovine adrenal zona glomerulosa cell membranes (Atrionatriuretic peptide receptor B).

In assay [8] the target is T2, Atrial natriuretic peptide receptor 3 (Mus musculus, UniProt P70180).
T2 sequence (P70180 whole entry): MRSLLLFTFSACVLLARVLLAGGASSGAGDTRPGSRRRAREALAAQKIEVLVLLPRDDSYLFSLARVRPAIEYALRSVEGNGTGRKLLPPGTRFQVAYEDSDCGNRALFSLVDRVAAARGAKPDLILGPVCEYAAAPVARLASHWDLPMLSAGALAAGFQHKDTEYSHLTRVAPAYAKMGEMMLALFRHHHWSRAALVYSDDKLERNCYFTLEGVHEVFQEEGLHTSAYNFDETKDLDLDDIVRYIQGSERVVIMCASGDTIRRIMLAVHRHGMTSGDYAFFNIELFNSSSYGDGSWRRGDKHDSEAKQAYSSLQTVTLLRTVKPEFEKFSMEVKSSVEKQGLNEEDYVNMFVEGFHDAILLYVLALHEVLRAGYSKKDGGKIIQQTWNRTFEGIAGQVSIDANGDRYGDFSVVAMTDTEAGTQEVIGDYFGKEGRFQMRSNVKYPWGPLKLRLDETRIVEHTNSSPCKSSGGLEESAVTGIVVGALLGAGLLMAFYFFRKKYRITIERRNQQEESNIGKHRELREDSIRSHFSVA
Kind of assay: Binding affinity was determined based on the displacement of [125]r-ANF (99-126) from binding sites on mouse fibroblasts (NIH 3T3) cells (Atrionatriuretic peptide receptor C).

One may read the IC50 as the concentration needed to halve the response being measured. A higher IC50 goes with weaker potency.

For `CC[C@H](C)[C@@H]1NC(=O)[C@H](CCCN=C(N)N)NC(=O)[C@H](CC(=O)O)NC(=O)[C@H]([C@@H](C)CC)NC(=O)[C@H](CCCN=C(N)N)NC(=O)CNC(=O)CNC(=O)[C@H](Cc2ccccc2)NC(=O)[C@@H](NC(=O)[C@H](CO)NC(=O)[C@H](CO)NC(=O)[C@H](CCCN=C(N)N)NC(=O)[C@H](CC(C)C)NC(=O)[C@@H](N)CO)CSSC[C@@H](C(=O)N[C@@H](CC(N)=O)C(=O)N[C@@H](CO)C(=O)N[C@@H](Cc2ccccc2)C(=O)N[C@@H](CCCN=C(N)N)C(=O)N[C@@H](Cc2ccc(O)cc2)C(=O)O)NC(=O)CNC(=O)[C@H](CC(C)C)NC(=O)CNC(=O)[C@H](CO)NC(=O)[C@H](CCC(N)=O)NC(=O)[C@H](C)NC(=O)CNC1=O`, the figures for the Electrolyte excretion in the assay listed under Rattus norvegicus [1], in the assay listed under Rattus norvegicus [5] and in the assay listed under Rattus norvegicus [6] were 72.4 umol/sample, 57.4 uM sample-1 and 16.2 uM sample-1, respectively. The ED50 in the assay filed under Rattus norvegicus [2] came to 0.14 nM/min/kg; in the assay filed under Rattus norvegicus [4] it was 0.1 nM/min/kg. Further, the Ratio with Rattus norvegicus [3] turned out to be 3.1.
Take `CC[C@H](C)[C@@H]1NC(=O)[C@H](CCCN=C(N)N)NC(=O)[C@H](CC(=O)O)NC(=O)[C@H]([C@@H](C)CC)NC(=O)[C@H](CCCN=C(N)N)NC(=O)CNC(=O)CNC(=O)[C@H](Cc2ccccc2)NC(=O)[C@@H](NC(=O)[C@H](CO)NC(=O)[C@@H](N)CO)CSSC[C@@H](C(=O)N[C@@H](CC(N)=O)C(=O)N[C@@H](CO)C(=O)N[C@@H](Cc2ccccc2)C(=O)N[C@@H](CCCN=C(N)N)C(=O)N[C@@H](Cc2ccc(O)cc2)C(=O)O)NC(=O)CNC(=O)[C@H](CC(C)C)NC(=O)CNC(=O)[C@H](CO)NC(=O)[C@H](CCC(N)=O)NC(=O)[C@H](C)NC(=O)CNC1=O` (H-SSCFGGRIDRIGAQSGLGCNSFRY-OH; disulfide 3-19): the ED50 in the assay listed under Rattus norvegicus [2] turned out to be 0.13 nM/min/kg; in the assay filed under Rattus norvegicus [4] it was 0.16 nM/min/kg. Further, in the assay on Rattus norvegicus [3], the Ratio was 2.7. In addition, the Electrolyte excretion in the assay filed under Rattus norvegicus [5] was 79.6 uM sample-1; in the assay listed under Rattus norvegicus [6] it was 23 uM sample-1.
On to `CC[C@H](C)[C@@H]1NC(=O)[C@H](CCCN=C(N)N)NC(=O)[C@H](CC(=O)O)NC(=O)[C@H]([C@@H](C)CC)NC(=O)[C@H](CCCN=C(N)N)NC(=O)CNC(=O)CNC(=O)[C@H](Cc2ccccc2)NC(=O)CCCSC[C@@H](C(=O)N[C@@H](CC(N)=O)C(=O)N[C@@H](CO)C(=O)N[C@@H](Cc2ccccc2)C(=O)N[C@@H](CCCN=C(N)N)C(=O)N[C@@H](Cc2ccc(O)cc2)C(=O)O)NC(=O)CNC(=O)[C@H](CC(C)C)NC(=O)CNC(=O)[C@H](CO)NC(=O)[C@H](CCC(N)=O)NC(=O)[C@H](C)NC(=O)CNC1=O` (FGGRIDRIGAQSGLGCNSFRY-OH; linker N-16 via X2), for which the Electrolyte excretion was found to be 41.1 umol/sample in the assay listed under Rattus norvegicus [1], 34 uM sample-1 in the assay listed under Rattus norvegicus [5] and 10.2 uM sample-1 in the assay filed under Rattus norvegicus [6]. Moreover, the ED50 in the assay filed under Rattus norvegicus [2] was 1.1 nM/min/kg; in the assay filed under Rattus norvegicus [4], 0.72 nM/min/kg. Moreover, the Ratio in the assay with Rattus norvegicus [3] is 2.8.
As for `CC[C@H](C)[C@@H]1NC(=O)[C@H](CCCN=C(N)N)NC(=O)[C@H](CC(=O)O)NC(=O)[C@H]([C@@H](C)CC)NC(=O)[C@H](CCCN=C(N)N)NC(=O)CNC(=O)CNC(=O)[C@H](Cc2ccccc2)NC(=O)[C@@H](N)CSSC[C@@H](C(=O)N[C@@H](CC(N)=O)C(=O)N[C@@H](CO)C(=O)N[C@@H](Cc2ccccc2)C(=O)N[C@@H](CCCN=C(N)N)C(=O)N[C@@H](Cc2ccc(O)cc2)C(=O)O)NC(=O)CNC(=O)[C@H](CC(C)C)NC(=O)CNC(=O)[C@H](CO)NC(=O)[C@H](CCC(N)=O)NC(=O)[C@H](C)NC(=O)CNC1=O` (H-CFGGRIDRIGAQSGLGCNSFRY-OH; disulfide 1-17), the Electrolyte excretion in the assay listed under Rattus norvegicus [1] was 28.5 umol/sample; in the assay filed under Rattus norvegicus [5], 15.9 uM sample-1; in the assay filed under Rattus norvegicus [6], 12.9 uM sample-1. The same molecule came in with an EC50 in the assay listed under Oryctolagus cuniculus of 3.1e-10 M 50ul-1. The same molecule gave an ED50 in the assay filed under Rattus norvegicus [4] of 0.1 nM/min/kg. Further, the IC50 in assay [7] is 3.6 nM; in assay [8], 0.5 nM.
As for `CC[C@H](C)[C@@H]1NC(=O)[C@H](CCCN=C(N)N)NC(=O)[C@H](CC(=O)O)NC(=O)[C@H]([C@@H](C)CC)NC(=O)[C@H](CCCN=C(N)N)NC(=O)CNC(=O)CNC(=O)[C@H](Cc2ccccc2)NC(=O)CCCSC(C)(C)[C@@H](C(=O)N[C@@H](CC(N)=O)C(=O)N[C@@H](CO)C(=O)N[C@@H](Cc2ccccc2)C(=O)N[C@@H](CCCN=C(N)N)C(=O)N[C@@H](Cc2ccc(O)cc2)C(=O)O)NC(=O)CNC(=O)[C@H](CC(C)C)NC(=O)CNC(=O)[C@H](CO)NC(=O)[C@H](CCC(N)=O)NC(=O)[C@H](C)NC(=O)CNC1=O` (FGGRIDRIGAQSGLG[Pen]NSFRY-OH; linker N-16 via X2), the Electrolyte excretion in the assay filed under Rattus norvegicus [1] is 39.6 umol/sample; in the assay filed under Rattus norvegicus [5] it was 17.9 uM sample-1; in the assay filed under Rattus norvegicus [6], 24.8 uM sample-1. Moreover, the ED50 in the assay filed under Rattus norvegicus [2] came to 0.11 nM/min/kg; in the assay filed under Rattus norvegicus [4], 0.14 nM/min/kg. Besides, in the assay with Rattus norvegicus [3], the Ratio was 3.
Turning to `CC[C@H](C)[C@@H]1NC(=O)[C@H](CCCN=C(N)N)NC(=O)[C@H](CC(=O)O)NC(=O)[C@H]([C@@H](C)CC)NC(=O)[C@H](CCCN=C(N)N)NC(=O)CNC(=O)CNC(=O)[C@H](Cc2ccccc2)NC(=O)CCSCC[C@@H](C(=O)N[C@@H](CC(N)=O)C(=O)N[C@@H](CO)C(=O)N[C@@H](Cc2ccccc2)C(=O)N[C@@H](CCCN=C(N)N)C(=O)N[C@@H](Cc2ccc(O)cc2)C(=O)O)NC(=O)CNC(=O)[C@H](CC(C)C)NC(=O)CNC(=O)[C@H](CO)NC(=O)[C@H](CCC(N)=O)NC(=O)[C@H](C)NC(=O)CNC1=O` (FGGRIDRIGAQSGLG[hCys]NSFRY-OH; linker N-16 via X1), the Electrolyte excretion in the assay filed under Rattus norvegicus [1] was 15.9 umol/sample; in the assay listed under Rattus norvegicus [5], 7.2 uM sample-1; in the assay listed under Rattus norvegicus [6] it was 3.5 uM sample-1. For the same molecule, the ED50 in the assay listed under Rattus norvegicus [2] was found to be 1.2 nM/min/kg; in the assay filed under Rattus norvegicus [4], 0.83 nM/min/kg. Moreover, the Ratio in the assay with Rattus norvegicus [3] came to 1.7.
